Results of several laboratories.
Compare with care: the assays were run in different laboratories.
Target: Cyclin-dependent kinase 9 (CDK9, Homo sapiens, UniProt P50750)

O=C(Nc1c[nH]nc1C(=O)NC1CCNCC1)c1cc(F)cc(F)c1
remaining binding (binding, competition with immobilised ligand; 1 µM): 72%

NS(=O)(=O)c1cc(NC(=O)C2(c3ccccc3Cl)CC2)ccc1Oc1cccc(Cl)c1
remaining binding (cell-free assay, competition with immobilised ligand; 1 µM): 78%

Nc1ncc2c(n1)-c1c([nH]c3ccc(C#CC4CC4)cc13)CCCC2
remaining binding (binding, competition with immobilised ligand; 1 µM): 91%

C[C@@H]1CCN(c2nccc(-c3cnn4ncccc34)n2)C1
remaining binding (binding; 1 µM): 87%

N#Cc1ccccc1CSc1nnc2c(n1)[nH]c1ccccc12
remaining binding (binding, competition with immobilised ligand; 10 µM): 84%

CCC(=O)N[C@H]1CC[C@@H](C(=O)N(C)c2ccc(-c3nc4ccccc4o3)cc2)C1
remaining binding (cell-free assay, competition with immobilised ligand; 1 µM): 95%

Cc1cnc(Nc2ccc(C(=O)N3CCC(N4CCCC4)CC3)cc2)nc1-c1cc2ccccc2s1
remaining binding (binding, competition with immobilised ligand; 1 µM): 82%

COc1ccc2c(O[C@@H]3C[C@H]4C(=O)N[C@]5(C(=O)O)CC5/C=C\CCCCC[C@H](NC(=O)OC5CCCC5)C(=O)N4C3)cc(-c3csc(NC(=O)C(C)C)n3)nc2c1C (some centres unmarked)
remaining binding (cell-free assay, competition with immobilised ligand; 1 µM): 83%

O=C(NCCCN1CCOCC1)c1ccc(Nc2ncc(Cl)c(-c3ccc(Cl)s3)n2)cc1
remaining binding (binding, competition with immobilised ligand; 1 µM): 56%

FC(F)(F)Oc1cccc(-c2cnc3ccc(-c4ccncc4)nn23)c1
remaining binding (cell-free assay, competition with immobilised ligand; 5 µM): 89%

O=C(NCCCN1CCOCC1)c1ccc(Nc2nccc(-c3cc4ccccc4s3)n2)cc1
remaining binding (binding, competition with immobilised ligand; 1 µM): 52%

C[C@@H]1CN(c2ccc3ncc(-c4ccc5[nH]nc(C6CC6)c5c4)n3n2)C[C@H](C)O1
remaining binding (binding, competition with immobilised ligand; 50 nM): 79%

CN(C)c1nccc(-c2cnn3ncccc23)n1
remaining binding (binding; 1 µM): 100%

COc1cnc(Nc2cccc(S(N)(=O)=O)c2)nc1N1CCN(c2ccccc2)C(=O)C1
remaining binding (binding, competition with immobilised ligand; 1 µM): 100%

CN(C)c1nccc(-c2cnc3ncccn23)n1
remaining binding (binding; 1 µM): 100%

Nc1cnc(N2CCc3cc(S(=O)(=O)Nc4c(F)cc(Cl)cc4F)cc(N4CCCC4=O)c32)nc1
remaining binding (cell-free assay, competition with immobilised ligand; 1 µM): 100%

N[C@@H]1CCN(c2nccc(-c3cnn4ncccc34)n2)C1
remaining binding (binding; 1 µM): 100%

Cc1nccc(COC(=O)N2C[C@@H]3[C@@H](CNC(=O)c4ccc5[nH]nnc5c4)[C@@H]3C2)n1
remaining binding (cell-free assay, competition with immobilised ligand; 1 µM): 100%

CN(CCCC(F)(F)F)c1nccc(-c2cnn3ncccc23)n1
remaining binding (binding; 1 µM): 100%

CS(=O)(=O)N1CCCC(NC(=O)[C@H](CCC2CCCCC2)NC(=O)c2ccc(CNc3ncnc4c3nnn4-c3ccccc3)cc2)C1 (some centres unmarked)
remaining binding (cell-free assay, competition with immobilised ligand; 0.1 µM): 87%

CC1CCCN1c1nccc(-c2cnn3ncccc23)n1 (centres unmarked)
remaining binding (binding; 1 µM): 100%

Cc1c(C(=O)O)cc(-c2ccc(C3CCNCC3)cc2)c2ccc(-c3ccc(C(F)(F)F)cc3)cc12
remaining binding (binding, competition with immobilised ligand; 1 µM): 100%

COc1cnc(Nc2cccc(S(N)(=O)=O)c2)nc1N1CCN(c2ccccc2)CC1
remaining binding (binding, competition with immobilised ligand; 1 µM): 100%
